Test results reported in paper PMC2219267 (The Journal of General Physiology, 1996).

Tests used:
band 3 [1] = biological target: T1, band 3 (Homo sapiens, UniProt P02730); settings: cited from earlier work
T1 sequence (P02730 1-911): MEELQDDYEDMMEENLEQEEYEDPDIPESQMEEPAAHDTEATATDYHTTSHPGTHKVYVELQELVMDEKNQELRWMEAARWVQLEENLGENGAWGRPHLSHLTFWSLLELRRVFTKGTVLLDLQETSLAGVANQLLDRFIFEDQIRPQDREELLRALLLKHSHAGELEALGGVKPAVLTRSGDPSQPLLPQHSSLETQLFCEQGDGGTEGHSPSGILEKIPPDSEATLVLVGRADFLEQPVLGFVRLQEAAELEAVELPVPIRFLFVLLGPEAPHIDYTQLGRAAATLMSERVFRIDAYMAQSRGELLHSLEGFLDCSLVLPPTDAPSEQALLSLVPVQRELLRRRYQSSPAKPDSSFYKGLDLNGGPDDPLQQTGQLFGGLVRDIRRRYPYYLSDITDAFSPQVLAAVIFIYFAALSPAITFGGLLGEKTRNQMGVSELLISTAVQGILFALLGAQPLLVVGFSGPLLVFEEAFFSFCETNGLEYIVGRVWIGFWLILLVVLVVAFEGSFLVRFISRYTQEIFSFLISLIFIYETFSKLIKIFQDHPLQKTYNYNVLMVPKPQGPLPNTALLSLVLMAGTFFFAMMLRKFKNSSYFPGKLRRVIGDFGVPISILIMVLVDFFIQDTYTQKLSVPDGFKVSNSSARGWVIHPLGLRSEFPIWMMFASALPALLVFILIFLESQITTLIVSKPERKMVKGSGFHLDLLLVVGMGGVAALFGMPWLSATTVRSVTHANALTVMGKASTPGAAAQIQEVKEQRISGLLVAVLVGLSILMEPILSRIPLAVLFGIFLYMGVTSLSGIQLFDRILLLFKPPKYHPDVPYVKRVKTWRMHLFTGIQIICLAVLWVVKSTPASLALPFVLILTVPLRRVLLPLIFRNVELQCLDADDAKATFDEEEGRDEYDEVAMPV

band 3 [2] = biological target: T1, band 3; test: 125I iodide influx into red blood cells; assay type: cell-based
How it was run: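 Heparinised human blood was washed three times in 150 KH (150 mM KCl, 24 mM sucrose, 20 mM Hepes, pH 7.2 at 0°C), with white cells aspirated, then held at 50% hematocrit. DIDS-treated cells received a 2 mM DIDS stock. Media mixed sucrose, KCl and KI with 5 mM buffer. Above pHo 11, cells were nystatin-loaded to 300 mM Cl-, and CAPS-buffered media were used.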

[I-].[K+] [iodide, potassium iodide]
transport rate relative to Cl- (band 3 [1]; 0°C, pH 7.4, ref Dalmark and Wieth, 1972): 260 times slower
1/R, ratio of dissociation constants alkaline/neutral state (band 3 [1]; ref Bjerrum (1992)): 35.8
R = K++I/K+I, ratio of I- dissociation constants for neutral and alkaline forms (band 3 [1]; ref Bjerrum (1992)): 0.0279
I- influx as % of Cl- efflux (band 3 [2]; no citrate, [Clo] 0.28 mM, [Io] 2.2 mM, 0°C): less than 6%
half-saturation concentration for Io activation of I- influx (band 3 [2]; pH 10.6, 1.65 mM [Clo]): 26.4 ± 1.8 mM
I- influx as % of Cl- efflux (band 3 [2]; pH 11.5, 53 mM [Io], 16.5 mM [Clo]): 16%
I- influx as % of Cl- efflux (band 3 [2]; pHo 10.6, 1.65 mM [Clo], up to 15 mM [Io]): less than 10%
